As a reminder, the inhibition is how much of the control response was suppressed.

Test [1] has as its target Serine/threonine-protein kinase PLK4 (Homo sapiens) (UniProt O00444). Briefly: Inhibition of T7 bacteriophage fused human PLK4 at 10 uM by KINOMEscan analysis relative to control.
Test [2] concerns the target Cyclin-G-associated kinase (Homo sapiens) (UniProt O14976). The experiment in a line: Inhibition of T7 bacteriophage fused human GAK at 10 uM by KINOMEscan analysis relative to control; values are per cent of control.
For test [3], the target named is Calcium/calmodulin-dependent protein kinase type 1G (Homo sapiens) (UniProt Q96NX5). Briefly: Inhibition of T7 bacteriophage fused human CAMK1G at 10 uM by KINOMEscan analysis relative to control.
Test [4] has as its target Serine/threonine-protein kinase tousled-like 1 (Homo sapiens) (UniProt Q9UKI8). Briefly: Inhibition of T7 bacteriophage fused human TLK1 at 10 uM by KINOMEscan analysis relative to control.
The target of test [5] is Activin receptor type-1-like (Homo sapiens) (UniProt P37023). The experiment in a line: Inhibition of T7 bacteriophage fused human ACVRL1 at 10 uM by KINOMEscan analysis relative to control.
Test [6] has as its target Dual specificity mitogen-activated protein kinase kinase 6 (Homo sapiens) (UniProt P52564). Briefly: Inhibition of T7 bacteriophage fused human MEK6 at 10 uM by KINOMEscan analysis relative to control; values are per cent of control.
Test [7] concerns the target Cyclin-dependent kinase 11B (Homo sapiens) (UniProt P21127). The experiment in a line: Inhibition of T7 bacteriophage fused human CDC2L1 at 10 uM by KINOMEscan analysis relative to control.
Test [8] has as its target Ribosomal protein S6 kinase alpha-2 (Homo sapiens) (UniProt Q15349). The experiment in a line: Inhibition of T7 bacteriophage fused human C-terminal RSK3 Kinase domain-2 at 10 uM by KINOMEscan analysis relative to control.
Test [9] concerns the target Phosphatidylinositol 5-phosphate 4-kinase type-2 beta (Homo sapiens) (UniProt P78356). Briefly: Inhibition of T7 bacteriophage fused human PIP5K2B at 10 uM by KINOMEscan analysis relative to control.
For test [10], the target named is Serine/threonine-protein kinase PLK1 (Homo sapiens) (UniProt P53350). Briefly: Inhibition of T7 bacteriophage fused human PLK1 at 10 uM by KINOMEscan analysis relative to control.
The target of test [11] is RAC-gamma serine/threonine-protein kinase (Homo sapiens) (UniProt Q9Y243). Briefly: Inhibition of T7 bacteriophage fused human AKT3 at 10 uM by KINOMEscan analysis relative to control.
Sequence of RAC-gamma serine/threonine-protein kinase (Homo sapiens) (Q9Y243 whole entry, the tested form may be a part): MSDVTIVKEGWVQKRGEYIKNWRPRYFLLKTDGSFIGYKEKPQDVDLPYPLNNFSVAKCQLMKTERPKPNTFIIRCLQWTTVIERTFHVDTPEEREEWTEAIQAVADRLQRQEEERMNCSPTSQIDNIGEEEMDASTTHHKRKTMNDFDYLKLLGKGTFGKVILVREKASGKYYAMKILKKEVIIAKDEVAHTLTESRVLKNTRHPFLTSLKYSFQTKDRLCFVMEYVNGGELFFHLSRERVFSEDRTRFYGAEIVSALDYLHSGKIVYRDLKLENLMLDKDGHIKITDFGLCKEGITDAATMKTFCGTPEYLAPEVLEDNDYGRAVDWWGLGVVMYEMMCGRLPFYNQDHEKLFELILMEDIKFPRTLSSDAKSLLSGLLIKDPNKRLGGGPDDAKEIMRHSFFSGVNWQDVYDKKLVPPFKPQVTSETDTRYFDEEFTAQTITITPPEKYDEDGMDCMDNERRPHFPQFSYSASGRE
Test [12] addresses cAMP-dependent protein kinase catalytic subunit beta (Homo sapiens) (UniProt P22694). Briefly: Inhibition of T7 bacteriophage fused human PKAC-beta at 10 uM by KINOMEscan analysis relative to control.
The subject of test [13] is Receptor-type tyrosine-protein kinase FLT3 (Homo sapiens), P36888 [D835Y]. Briefly: Inhibition of T7 bacteriophage fused human FLT3 D835Y mutant at 10 uM by KINOMEscan analysis relative to control.
The target in test [14] is Mitogen-activated protein kinase 8 (Homo sapiens) (UniProt P45983). The experiment in a line: Inhibition of T7 bacteriophage fused human JNK1 at 10 uM by KINOMEscan analysis relative to control; values are per cent of control.
Test [15] relates to Phosphatidylinositol 4,5-bisphosphate 3-kinase catalytic subunit alpha isoform (Homo sapiens), P42336 [M1043I]. The experiment in a line: Inhibition of T7 bacteriophage fused human PIK3CA M1043I mutant at 10 uM by KINOMEscan analysis relative to control.
The target in test [16] is Serine/threonine-protein kinase Nek6 (Homo sapiens) (UniProt Q9HC98). Briefly: Inhibition of T7 bacteriophage fused human NEK6 at 10 uM by KINOMEscan analysis relative to control.
The target of test [17] is Receptor-interacting serine/threonine-protein kinase 1 (Homo sapiens) (UniProt Q13546). The experiment in a line: Inhibition of T7 bacteriophage fused human RIPK1 at 10 uM by KINOMEscan analysis relative to control.
The target in test [18] is CDK4/Cyclin D3 (Homo sapiens) (UniProt P11802+P30281). The experiment in a line: Inhibition of T7 bacteriophage fused human CDK4-cyclinD3 at 10 uM by KINOMEscan analysis relative to control. Format: protein-complex assay.
Test [19] concerns the target Protein kinase C epsilon type (Homo sapiens) (UniProt Q02156). The experiment in a line: Inhibition of T7 bacteriophage fused human PRKCE at 10 uM by KINOMEscan analysis relative to control.
Test [20] concerns the target Activin receptor type-2B (Homo sapiens) (UniProt Q13705). The experiment in a line: Inhibition of T7 bacteriophage fused human ACVR2B at 10 uM by KINOMEscan analysis relative to control.
In test [21] the target is LIM domain kinase 1 (Homo sapiens) (UniProt P53667). Briefly: Inhibition of T7 bacteriophage fused human LIMK1 at 10 uM by KINOMEscan analysis relative to control; values are per cent of control.
Test [22] concerns the target Ephrin type-A receptor 1 (Homo sapiens) (UniProt P21709). The experiment in a line: Inhibition of T7 bacteriophage fused human EPHA1 at 10 uM by KINOMEscan analysis relative to control.
Test [23] relates to Tyrosine-protein kinase ABL1 (Homo sapiens), P00519 [Q252H]. The experiment in a line: Inhibition of T7 bacteriophage fused human phosphorylated ABL1 Q252H mutant at 10 uM by KINOMEscan analysis relative to control.
Test [24] concerns the target Insulin receptor (Homo sapiens) (UniProt P06213). The experiment in a line: Inhibition of T7 bacteriophage fused human INSR at 10 uM by KINOMEscan analysis relative to control; values are per cent of control.
Test [25] deals with Serine/threonine-protein kinase MRCK alpha (Homo sapiens) (UniProt Q5VT25). The experiment in a line: Inhibition of T7 bacteriophage fused human MRCKA at 10 uM by KINOMEscan analysis relative to control.
Test [26] concerns the target Serine/threonine-protein kinase pim-2 (Homo sapiens) (UniProt Q9P1W9). Briefly: Inhibition of T7 bacteriophage fused human PIM2 at 10 uM by KINOMEscan analysis relative to control.
Test [27] has as its target Serine/threonine-protein kinase TAO2 (Homo sapiens) (UniProt Q9UL54). Briefly: Inhibition of TAO2 Lys2 labeling site in human PC-3 cell lysate at 10 uM by KiNativ profiling analysis relative to control. The format is subcellular.
The test system of test [28] is Leucine-rich repeat serine/threonine-protein kinase 2 (Homo sapiens), Q5S007 [A2016T]. Briefly: Inhibition of drug-resistant GFP-tagged LRRK2 A2016T mutant phosphorylation at Ser935 residue (unknown origin) transfected in HEK293 cells upto 3 uM incubated for 90 mins by immunoblot analysis. Format: cell-based. A digest of the protocol:
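HEK293 cells stably expressing GFP-LRRK2 variants, grown in DMEM with 10% FBS, 2 mM glutamine and penicillin/streptomycin. Compound added from DMSO stock (final DMSO ≤1%) at increasing concentrations for 90 min, DMSO control. Cells were PBS-washed and lysed in Triton X-100 lysis buffer. Lysates were run on 8% SDS-PAGE and immunoblotted with rabbit monoclonals against pSer910, pSer935 and total LRRK2.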
Background: A western blot detects proteins with antibodies after separation by electrophoresis.

Calls of active or inactive are those of the source. The calls are words filed in the database; no cut-off is given here.

Sequence of Serine/threonine-protein kinase tousled-like 1 (Homo sapiens) (Q9UKI8 whole entry, the tested form may be a part): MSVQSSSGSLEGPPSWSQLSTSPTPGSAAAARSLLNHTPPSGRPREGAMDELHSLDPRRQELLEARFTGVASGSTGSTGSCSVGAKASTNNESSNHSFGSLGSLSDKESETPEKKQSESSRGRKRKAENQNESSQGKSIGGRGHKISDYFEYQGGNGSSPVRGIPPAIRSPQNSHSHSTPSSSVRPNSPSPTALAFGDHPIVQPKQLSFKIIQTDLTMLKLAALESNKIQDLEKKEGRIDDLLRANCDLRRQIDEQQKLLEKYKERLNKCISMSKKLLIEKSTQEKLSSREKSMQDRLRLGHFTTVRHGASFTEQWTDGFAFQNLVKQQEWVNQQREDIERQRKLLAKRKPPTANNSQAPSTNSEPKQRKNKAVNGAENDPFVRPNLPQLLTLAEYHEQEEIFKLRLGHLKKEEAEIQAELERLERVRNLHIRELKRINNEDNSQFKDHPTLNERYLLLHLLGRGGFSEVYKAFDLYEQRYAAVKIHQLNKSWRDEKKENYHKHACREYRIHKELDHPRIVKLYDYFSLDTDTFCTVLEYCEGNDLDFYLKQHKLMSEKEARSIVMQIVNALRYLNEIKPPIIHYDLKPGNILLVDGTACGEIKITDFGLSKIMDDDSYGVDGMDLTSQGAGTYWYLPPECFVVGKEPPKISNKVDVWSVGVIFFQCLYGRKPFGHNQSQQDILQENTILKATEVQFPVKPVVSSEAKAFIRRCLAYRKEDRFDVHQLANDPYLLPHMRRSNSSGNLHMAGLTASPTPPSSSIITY
Sequence of Leucine-rich repeat serine/threonine-protein kinase 2 (Homo sapiens), Q5S007 [A2016T] (Q5S007 whole entry A2016T): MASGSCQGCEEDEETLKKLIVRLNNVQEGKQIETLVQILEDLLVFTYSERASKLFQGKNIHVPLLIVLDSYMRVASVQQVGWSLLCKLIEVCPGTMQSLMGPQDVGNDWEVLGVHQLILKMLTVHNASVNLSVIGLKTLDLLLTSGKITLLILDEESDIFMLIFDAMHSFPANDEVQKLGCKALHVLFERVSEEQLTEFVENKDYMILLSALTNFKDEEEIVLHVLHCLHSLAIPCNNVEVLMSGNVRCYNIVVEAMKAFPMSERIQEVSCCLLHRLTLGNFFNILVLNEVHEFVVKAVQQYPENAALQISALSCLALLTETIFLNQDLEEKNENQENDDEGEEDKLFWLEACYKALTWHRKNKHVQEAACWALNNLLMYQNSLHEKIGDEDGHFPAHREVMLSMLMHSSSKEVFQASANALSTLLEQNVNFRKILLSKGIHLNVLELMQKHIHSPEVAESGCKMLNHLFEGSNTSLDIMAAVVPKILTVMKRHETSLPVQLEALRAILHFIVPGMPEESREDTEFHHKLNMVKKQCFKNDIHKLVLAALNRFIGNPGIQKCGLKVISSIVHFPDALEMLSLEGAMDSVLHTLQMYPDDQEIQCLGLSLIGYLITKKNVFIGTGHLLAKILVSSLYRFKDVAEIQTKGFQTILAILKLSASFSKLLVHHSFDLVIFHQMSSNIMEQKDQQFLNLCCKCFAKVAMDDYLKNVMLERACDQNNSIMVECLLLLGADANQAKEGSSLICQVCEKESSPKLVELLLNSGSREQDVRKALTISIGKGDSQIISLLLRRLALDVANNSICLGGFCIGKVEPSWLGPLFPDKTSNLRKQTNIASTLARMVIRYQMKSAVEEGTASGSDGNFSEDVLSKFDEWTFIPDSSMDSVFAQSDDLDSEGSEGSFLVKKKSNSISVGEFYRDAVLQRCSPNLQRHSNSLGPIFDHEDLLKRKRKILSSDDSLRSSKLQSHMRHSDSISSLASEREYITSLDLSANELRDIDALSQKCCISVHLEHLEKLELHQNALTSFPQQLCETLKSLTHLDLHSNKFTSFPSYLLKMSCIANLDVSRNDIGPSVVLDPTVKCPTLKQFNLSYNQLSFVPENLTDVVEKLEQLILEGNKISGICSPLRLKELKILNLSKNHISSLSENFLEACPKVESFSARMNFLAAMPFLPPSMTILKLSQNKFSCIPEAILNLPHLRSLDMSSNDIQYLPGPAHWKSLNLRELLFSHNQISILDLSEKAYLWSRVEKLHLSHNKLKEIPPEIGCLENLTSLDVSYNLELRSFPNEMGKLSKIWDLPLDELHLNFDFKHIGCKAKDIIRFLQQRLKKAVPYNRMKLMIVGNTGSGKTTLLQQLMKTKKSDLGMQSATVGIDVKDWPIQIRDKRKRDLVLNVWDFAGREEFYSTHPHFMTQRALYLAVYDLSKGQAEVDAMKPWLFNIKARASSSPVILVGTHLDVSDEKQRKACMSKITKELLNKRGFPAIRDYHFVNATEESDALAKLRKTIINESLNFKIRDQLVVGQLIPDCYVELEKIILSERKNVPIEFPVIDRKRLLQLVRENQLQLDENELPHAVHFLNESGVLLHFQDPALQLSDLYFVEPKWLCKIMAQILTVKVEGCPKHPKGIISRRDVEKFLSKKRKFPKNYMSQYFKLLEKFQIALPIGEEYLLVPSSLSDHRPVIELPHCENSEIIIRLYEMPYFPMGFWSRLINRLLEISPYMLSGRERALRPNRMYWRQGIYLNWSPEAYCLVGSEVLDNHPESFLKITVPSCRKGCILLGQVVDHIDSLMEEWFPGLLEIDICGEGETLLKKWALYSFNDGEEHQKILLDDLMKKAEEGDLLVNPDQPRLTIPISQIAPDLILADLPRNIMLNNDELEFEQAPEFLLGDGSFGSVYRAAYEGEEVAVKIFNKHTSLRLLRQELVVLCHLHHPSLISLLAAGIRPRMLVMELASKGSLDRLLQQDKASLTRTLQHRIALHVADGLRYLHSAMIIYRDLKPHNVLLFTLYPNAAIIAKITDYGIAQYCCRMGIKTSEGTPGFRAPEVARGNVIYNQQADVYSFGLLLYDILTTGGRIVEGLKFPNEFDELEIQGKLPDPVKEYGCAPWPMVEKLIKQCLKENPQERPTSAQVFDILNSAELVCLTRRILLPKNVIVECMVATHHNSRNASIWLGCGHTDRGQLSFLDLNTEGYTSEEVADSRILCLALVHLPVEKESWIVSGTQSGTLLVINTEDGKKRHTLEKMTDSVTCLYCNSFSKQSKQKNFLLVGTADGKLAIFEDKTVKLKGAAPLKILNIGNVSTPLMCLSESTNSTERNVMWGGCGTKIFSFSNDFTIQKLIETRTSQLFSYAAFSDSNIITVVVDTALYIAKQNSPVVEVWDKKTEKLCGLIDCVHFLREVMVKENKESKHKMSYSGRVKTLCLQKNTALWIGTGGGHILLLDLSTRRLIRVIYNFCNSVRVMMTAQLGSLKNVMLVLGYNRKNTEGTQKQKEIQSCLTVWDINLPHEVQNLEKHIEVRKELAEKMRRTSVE
Sequence of Serine/threonine-protein kinase TAO2 (Homo sapiens) (Q9UL54 whole entry): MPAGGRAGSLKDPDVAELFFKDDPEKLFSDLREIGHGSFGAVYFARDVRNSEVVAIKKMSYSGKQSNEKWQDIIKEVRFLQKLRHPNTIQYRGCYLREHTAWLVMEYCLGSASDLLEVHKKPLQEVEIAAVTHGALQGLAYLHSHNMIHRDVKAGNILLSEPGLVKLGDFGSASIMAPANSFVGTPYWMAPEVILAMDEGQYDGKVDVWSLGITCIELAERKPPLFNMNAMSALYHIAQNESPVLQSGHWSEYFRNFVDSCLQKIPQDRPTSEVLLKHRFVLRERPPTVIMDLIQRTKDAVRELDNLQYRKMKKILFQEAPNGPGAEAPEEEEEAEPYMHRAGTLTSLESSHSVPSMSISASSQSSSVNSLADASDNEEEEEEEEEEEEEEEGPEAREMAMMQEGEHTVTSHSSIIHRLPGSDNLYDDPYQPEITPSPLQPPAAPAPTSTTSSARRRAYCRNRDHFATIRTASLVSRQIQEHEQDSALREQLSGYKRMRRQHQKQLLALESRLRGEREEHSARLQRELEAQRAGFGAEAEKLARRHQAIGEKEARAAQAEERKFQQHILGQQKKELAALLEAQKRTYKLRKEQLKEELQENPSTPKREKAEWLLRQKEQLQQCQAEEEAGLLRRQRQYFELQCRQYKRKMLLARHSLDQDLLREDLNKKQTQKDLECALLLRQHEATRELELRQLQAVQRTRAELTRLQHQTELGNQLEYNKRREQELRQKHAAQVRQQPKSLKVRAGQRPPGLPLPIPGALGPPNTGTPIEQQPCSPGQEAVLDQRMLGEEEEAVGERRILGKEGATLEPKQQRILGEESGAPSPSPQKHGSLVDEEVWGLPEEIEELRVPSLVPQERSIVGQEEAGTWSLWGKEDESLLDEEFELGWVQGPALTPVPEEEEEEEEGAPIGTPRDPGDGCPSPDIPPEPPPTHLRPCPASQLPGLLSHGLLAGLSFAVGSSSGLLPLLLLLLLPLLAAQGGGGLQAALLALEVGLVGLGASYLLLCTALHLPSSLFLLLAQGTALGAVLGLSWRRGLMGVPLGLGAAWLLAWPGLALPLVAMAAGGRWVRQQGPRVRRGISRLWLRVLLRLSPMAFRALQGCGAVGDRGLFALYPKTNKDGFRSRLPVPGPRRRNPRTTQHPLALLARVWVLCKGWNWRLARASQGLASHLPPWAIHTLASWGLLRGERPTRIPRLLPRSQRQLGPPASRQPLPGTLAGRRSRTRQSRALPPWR

With `COc1cc(N2CCC(N3CCN(C)CC3)CC2)ccc1Nc1ncc2c(n1)N(C)c1ccccc1C(=O)N2C`, the inhibition in test [1] was found to be 0%; in test [3], 74%; in test [4], 100%; in [5], 100%; in test [7] it was 84%; in [8] it was 7.5%. Besides, the inhibition in test [9] worked out at 100%; in [10], 0.7%; in test [11] it was 100%; in [12], 100%; in test [13], 100%; in test [15] it was 65%. Moreover, the inhibition worked out at 76% in test [16]; 99% in test [17]; 100% in test [18]; 100% in [19]; 100% in test [20]; 100% in [22]. The inhibition in [23], in test [25] and in test [26] was 100% throughout. For the same molecule, the residual activity amounted to 16% in test [2]; 83% in test [6]; 95% in test [14]; 95% in [21]; 84% in test [24].

Molecule `COc1cc(C(=O)N2CCC(N3CCN(C)CC3)CC2)ccc1Nc1ncc2c(n1)N(C1CCCC1)c1ccccc1C(=O)N2C` yielded an inhibition in [27] of 0.3%.

`CCOc1cc(C(=O)N2CCC(N3CCN(C)CC3)CC2)ccc1Nc1ncc2c(n1)N(C1CCCC1)c1ccccc1C(=O)N2C`: the inhibition result in test [28] was “inactive”.

The values above are taken from ChEMBL document CHEMBL5678810.
